Assay [1] is described as follows: Tested for activation of Glutamate decarboxylase; the ratio of Vmax in the presence of activators to the Vmax in the absence of activators at a concentration of 2.5 mM. A digest of the protocol: (§1)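 Purified GAD (57 µg; sp act. 7.8 nmol/min·mg), 50 mM potassium phosphate pH 7.2, 37 °C, 60 min. Substrate L-glutamate 0.5–0.10 mM spiked with [1-14C]-L-glutamate. Activator at 2.5–0.05 mM. Reaction quenched with 6 M H2SO4; released 14CO2 trapped in KOH center well and counted. Vmax taken from 1/dpm vs 1/[glutamate] plots. Activation is Vmax(+activator)/Vmax(none) ×100%.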

Assay [2] can be described thus: Tested for activation of Glutamate decarboxylase; the ratio of Vmax in the presence of activators to the Vmax in the absence of activators at a concentration of 250 uM. A digest of the protocol:
as §1

The nature of assay [3]: Tested for activation of Glutamate decarboxylase; the ratio of Vmax in the presence of activators to the Vmax in the absence of activators at a concentration of 1.0 mM. Summed up: as §1
A short description of assay [4]: Compound was tested for anticonvulsant activity in Mice by iv administration at the dose of 100 mg/kg; 6/10. The assay is classed as functional, Mus musculus. A digest of the protocol:
(§2)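 Male CF-1 mice (20-28 g), compound given iv. 120 min later, low-intensity corneal electroshock (17 mA base-to-peak sinusoidal, 0.2 s). Protection was scored as prevention of hindlimb tonic extensor seizure and reported as number protected/number tested.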

The nature of assay [5]: Compound was tested for anticonvulsant activity in Mice by iv administration at the dose of 100 mg/kg. It counts as functional, Mus musculus. A digest of the protocol: as §2
A short description of assay [6]: Compound was tested for anticonvulsant activity in Mice by iv administration at the dose of 30 mg/kg; 2/10. The assay is classed as functional, Mus musculus. A digest of the protocol:
as §2

A short description of assay [7]: Compound was tested for anticonvulsant activity in Mice by iv administration at the dose of 100 mg/kg; 0/10. The assay is classed as functional, Mus musculus. A digest of the protocol:
as §2

Assay [8] in a line: Compound was tested for activation of Glutamate decarboxylase which is the ratio of Vmax in the presence of activators to the Vmax in the absence of activators at a concentration of 500 uM. Summed up:
as §1

The nature of assay [9]: Compound was tested for activation of Glutamate decarboxylase which is the ratio of Vmax in the presence of activators to the Vmax in the absence of activators at a concentration of 100 uM. Summed up: as §1
Assay [10] in a line: Compound was tested for anticonvulsant activity in Mice by iv administration at the dose of 100 mg/kg; 4/10. The assay is classed as functional, Mus musculus. A digest of the protocol: as §2
Assay [11] in a line: Compound was tested for anticonvulsant activity in Mice by iv administration at the dose of 100 mg/kg. The assay is classed as functional, Mus musculus. Summed up: as §2
A short description of assay [12]: Compound was tested for anticonvulsant activity in Mice by iv administration at the dose of 14.4 mg/kg; 9/10. It counts as functional, Mus musculus. A digest of the protocol:
as §2

Assay [13] can be described thus: Compound was tested for anticonvulsant activity in Mice by iv administration at the dose of 100 mg/kg; 2/10. The assay is classed as functional, Mus musculus. Summed up:
as §2

Assay [14] in a line: Compound was tested for activation of Glutamate decarboxylase which is the ratio of Vmax in the presence of activators to the Vmax in the absence of activators at a concentration of 50 uM. A digest of the protocol:
as §1

The nature of assay [15]: Compound was tested for anticonvulsant activity in Mice by iv administration at the dose of 100 mg/kg; 3/5. It counts as functional, Mus musculus. A digest of the protocol: as §2
A short description of assay [16]: Compound was tested for anticonvulsant activity in Mice by iv administration at the dose of 100 mg/kg; 5/10. The assay is classed as functional, Mus musculus. Summed up:
as §2

The results in this text go back to ChEMBL document CHEMBL1125596, “3-Alkyl-4-aminobutyric acids: the first class of anticonvulsant agents that activates L-glutamic acid decarboxylase” (1991).

In the case of `CC(C)C(CN)CC(=O)O` (stereo not drawn), the Activity in assay [1] amounted to 140; in assay [2], 104; in assay [3], 108. The “No. of animals protected” value in assay [4] is 6.

In the case of `CC(C)(CN)CC(=O)O`, the Activity was 174 in assay [1], 109 in assay [2] and 125 in assay [3]. Moreover, in assay [5], the “No. of animals protected” value is 8.

Turning to `NCC1(CC(=O)O)CCCCC1`, the Activity was 178 in assay [1], 105 in assay [2] and 145 in assay [3].

With `CCC(C)C(CN)CC(=O)O` (stereo not drawn), the Activity in assay [1] stood at 169; in [2], 105; in [3], 119. Also, the “No. of animals protected” value in assay [6] worked out at 2.

In the case of `CC(C)CCC(CN)CC(=O)O` (stereo not drawn), the Activity is 142 in assay [1], 109 in assay [2] and 118 in assay [3]. Besides, the “No. of animals protected” value in [7] was determined as 0.

For the compound `NCC(CC(=O)O)C1CCCCC1` (stereo not drawn), the Activity worked out at 125 in [1], 100 in [2] and 100 in assay [3].

For `CCCCCNCC(N)=O`, the Activity in [1] was 230; in [2], 126; in assay [3], 170.

Turning to `CCCC(CCC)C(=O)O`, the Activity came out at 207 in [1], 124 in [8], 138 in [3] and 115 in assay [9].

As to `CC(C)(C)CC(CN)CC(=O)O` (stereo not drawn), the Activity was 279 in assay [1], 130 in assay [2] and 181 in [3]. In addition, in assay [10], the “No. of animals protected” value was determined as 4.

For the compound `C[C@H](CN)CC(=O)O`, the Activity in assay [1] worked out at 170; in assay [2] it was 103; in [3], 118. In addition, the “No. of animals protected” value in [5] is 5.

As to `C[C@@H](CN)CC(=O)O`, the Activity in [1] is 327; in assay [8], 185; in assay [3] it was 202; in [9] it was 128. Further, the “No. of animals protected” value in assay [11] was 5.

On to `CCC(CN)CC(=O)O` (stereo not drawn), for which the Activity in assay [1] came out at 172; in assay [2], 108; in [3] it was 128. Moreover, the “No. of animals protected” value in assay [5] came out at 5.

For the compound `CC(C)CC(CN)CC(=O)O` (stereo not drawn), the Activity in [2] is 109. In addition, the “No. of animals protected” value in [12] is listed as 9.

Consider `CCCCC(CN)CC(=O)O` (stereo not drawn), for which the results for the Activity in [1], in assay [2] and in assay [3] were 178, 105 and 117, respectively. Besides, the “No. of animals protected” value in [13] is listed as 2.

With `CC(CN)CC(=O)O` (stereo not drawn), the Activity in assay [1] was 239; in assay [2], 128; in assay [8], 142; in assay [14], 107; in assay [3] it was 168; in assay [9], 118. Besides, the “No. of animals protected” value in assay [5] came out at 3.

Consider `CCCC(CN)CC(=O)O` (stereo not drawn), for which the Activity in [1] came to 156; in assay [2], 105; in assay [3], 112. In assay [15], the “No. of animals protected” value is recorded as 3.

For the compound `CC(C)(C)C(CN)CC(=O)O` (stereo not drawn), the Activity amounted to 295 in assay [1], 147 in assay [8], 174 in assay [3] and 117 in assay [9]. In assay [16], the “No. of animals protected” value is 5.
